ChEMBL document CHEMBL4390648, “Chemical synthesis, crystal structure, versatile evaluation of their biological activities and molecular simulations of novel pyrithiobac derivatives” (Eur J Med Chem, 2019)
In brackets after ≈: the same amount, converted by molar mass. Activity calls are given as the source filed them. The calls are words filed in the database; no cut-off is given here.

Key:
[1] = tested on: Candida albicans; test: Antifungal activity against Candida albicans isolate 17 grown in RPMI 1640 medium incubated for 24 hrs by microdilution method; assay type: functional; details: isolate 17, 24 h
Procedure, shortened: (§1)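 C. albicans standard strain SC5314 and clinical isolates g5 and 17# tested by broth microdilution in YNB or RPMI 1640 medium. Plates incubated at 35 °C for up to 72 h, with visual readings taken at 24 h. MIC taken as the lowest concentration preventing visible growth.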

[2] = tested on: Ceratobasidium cereale; test: Antifungal activity against Rhizoctonia cerealis assessed as reduction in growth at 50 mg/l by mycelium growth rate method relative to control; assay type: functional
Procedure, shortened: (§2)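 Mycelium growth rate method against S. sclerotiorum, P. capsici, P. piricola, R. cerealis, W. anthracnose and R. bakanae. Each compound tested at 50 mg/L, with chlorothalonil and PTB as controls. Relative inhibitory ratio (%) calculated from mycelial growth.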

[3] = tested on: Candida albicans; test: Antifungal activity against Candida albicans SC5314 grown in RPMI 1640 medium incubated for 24 hrs by microdilution method; assay type: functional; details: SC5314, 24 h; procedure, shortened: as §1
[4] = tested on: Candida albicans; test: Inhibition of Candida albicans AHAS catalytic subunit at 10 uM using pyruvate as substrate measured after 30 mins by colorimetric method relative to control
Procedure, shortened: (§3)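 Colorimetric assay in 50 mM potassium phosphate pH 7.0 with 50 mM pyruvate, 1 mM thiamine diphosphate, 10 mM MgCl2 and 10 μM FAD. Incubated 30 min at 37 °C for plant AHAS and 30 °C for fungal AHAS. Acetolactate formed was then quantified.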

[5] = tested on: Candida albicans; test: Inhibition of Candida albicans AHAS catalytic subunit at 100 uM using pyruvate as substrate measured after 30 mins by colorimetric method relative to control; procedure, shortened: as §3
[6] = tested on: Candida albicans; test: Antifungal activity against Candida albicans isolate g5 grown in RPMI 1640 medium incubated for 24 hrs by microdilution method; assay type: functional; details: isolate g5, 24 h; procedure, shortened: as §1
[7] = tested on: Candida albicans; test: Antifungal activity against Candida albicans SC5314 grown in YNB medium incubated for 24 hrs by microdilution method; assay type: functional; details: SC5314, 24 h; procedure, shortened: as §1
[8] = tested on: Candida albicans; test: Antifungal activity against Candida albicans isolate 17 grown in YNB medium incubated for 24 hrs by microdilution method; assay type: functional; details: isolate 17, 24 h; procedure, shortened: as §1
[9] = tested on: Candida albicans; test: Antifungal activity against Candida albicans isolate g5 grown in YNB medium incubated for 24 hrs by microdilution method; assay type: functional; details: isolate g5, 24 h; procedure, shortened: as §1
[10] = tested on: Arabidopsis thaliana; test: Inhibition of Arabidopsis thaliana AHAS catalytic subunit using pyruvate as substrate at 100 uM measured after 30 mins by colorimetric method relative to control; procedure, shortened: as §3
[11] = tested on: Arabidopsis thaliana; test: Inhibition of Arabidopsis thaliana AHAS catalytic subunit using pyruvate as substrate at 10 uM measured after 30 mins by colorimetric method relative to control; procedure, shortened: as §3
[12] = tested on: Brassica rapa subsp. oleifera; test: Herbicidal activity against Brassica campestris L assessed as inhibition of rape root growth at 100 mg/l root growth incubated for 48 hrs relative to control; assay type: functional
Procedure, shortened: (§4)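 Rape seeds soaked in distilled water for 4 h, then placed on filter paper wetted with inhibitor solution, 15 seeds per 6-cm dish. Germinated in the dark at 28 °C for 48 h. Mean length of 10 roots per plate measured.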

[13] = tested on: Brassica rapa subsp. oleifera; test: Herbicidal activity against Brassica campestris L assessed as inhibition of rape root growth at 10 mg/l root growth incubated for 48 hrs relative to control; assay type: functional; procedure, shortened: as §4
[14] = tested on: Sclerotinia sclerotiorum; test: Antifungal activity against Sclerotinia sclerotiorum assessed as reduction in growth at 50 mg/l by mycelium growth rate method relative to control; assay type: functional; procedure, shortened: as §2
[15] = tested on: Phytophthora capsici; test: Antifungal activity against Phytophthora capsici assessed as reduction in growth at 50 mg/l by mycelium growth rate method relative to control; assay type: functional; procedure, shortened: as §2
[16] = tested on: Botryosphaeria berengeriana; test: Antifungal activity against Physalospora pyricola assessed as reduction in growth at 50 mg/l by mycelium growth rate method relative to control; assay type: functional; procedure, shortened: as §2
[17] = tested on: Colletotrichum; test: Antifungal activity against Colletotrichum (W. anthracnose) assessed as reduction in growth at 50 mg/l by mycelium growth rate method relative to control; assay type: functional; procedure, shortened: as §2
[18] = tested on: Fusarium fujikuroi; test: Antifungal activity against Gibberella fujikuroi assessed as reduction in growth at 50 mg/l by mycelium growth rate method relative to control; assay type: functional; procedure, shortened: as §2
[19] = tested on: Ceratobasidium cereale; test: Antifungal activity against Rhizoctonia cerealis assessed as reduction in growth mycelium growth rate method relative to control; assay type: functional, organism-based
Procedure, shortened: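 EC50 against R. cerealis derived from mycelium growth-rate inhibition over a concentration series, using a probit fit: Probit = m(log10[I] − log10[EC50]) + 5.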

[20] = tested on: Mythimna separata; test: Insecticidal activity against Mythimna separata assessed as larval mortality at 600 mg/l by leaf-dip method; assay type: functional
[21] = tested on: Tobacco mosaic virus; test: Antiviral activity against Tobacco mosaic virus inoculated in Nicotiana tabacum leaves assessed as passivation by measuring local lesion numbers at 500 mg/l pre-incubated with virus for 30 mins followed by inoculation and measured up to 4 days; assay type: functional
Procedure, shortened: (§5)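 Passivation assay: TMV mixed with an equal volume of compound solution for 30 min, then rubbed onto the left half of N. tabacum L. leaves. The right half received virus mixed with solvent as control. Local lesions counted 3–4 days after inoculation. Compounds tested at 500 or 100 mg/L.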

[22] = tested on: Tobacco mosaic virus; test: Antiviral activity against Tobacco mosaic virus inoculated in Nicotiana tabacum leaves assessed as passivation by measuring local lesion numbers at 100 mg/l pre-incubated with virus for 30 mins followed by inoculation and measured up to 4 days; assay type: functional; procedure, shortened: as §5
[23] = tested on: Severe acute respiratory syndrome-related coronavirus; test: Inhibition of SARS coronavirus M protease using AVLQSGFRKK as substrate at 20 uM by FRET assay relative to control
Procedure, shortened: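 Purified SARS-CoV Mpro assayed by FRET. Protein, compound and substrate were preheated at 37 °C and oscillated. Fluorescence (ex 320/em 405 nm) was read every 5 s for 200 reads.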

[24] = tested on: Brassica rapa subsp. oleifera; test: Pre-emergence herbicidal activity against Brassica campestris assessed as reduction in growth at 300g/ha measured after 24 days green house pot method relative to control; assay type: functional; details: 576 h
[25] = tested on: Amaranthus retroflexus; test: Pre-emergence herbicidal activity against Amaranthus retroflexus assessed as reduction in growth at 300g/ha measured after 24 days by green house pot method relative to control; assay type: functional; details: 576 h
[26] = tested on: Echinochloa crus-galli; test: Pre-emergence herbicidal activity against Echinochloa crus-galli assessed as reduction in growth at 300g/ha measured after 24 days by green house pot method relative to control; assay type: functional; details: 576 h
[27] = tested on: Digitaria adscendens; test: Pre-emergence herbicidal activity against Digitaria adscendens assessed as reduction in growth at 300g/ha measured after 24 days by green house pot method relative to control; assay type: functional; details: 576 h
[28] = tested on: Brassica rapa subsp. oleifera; test: Post-emergence herbicidal activity against Brassica campestris assessed as reduction in growth at 300g/ha measured after 24 days by green house pot method relative to control; assay type: functional; details: 576 h
[29] = tested on: Amaranthus retroflexus; test: Post-emergence herbicidal activity against Amaranthus retroflexus assessed as reduction in growth at 300g/ha measured after 24 days by green house pot method relative to control; assay type: functional; details: 576 h
[30] = tested on: Echinochloa crus-galli; test: Post-emergence herbicidal activity against Echinochloa crus-galli assessed as reduction in growth at 300g/ha measured after 24 days by green house pot method relative to control; assay type: functional; details: 576 h
[31] = tested on: Digitaria adscendens; test: Post-emergence herbicidal activity against Digitaria adscendens assessed as reduction in growth at 300g/ha measured after 24 days by based green house pot method relative to control; assay type: functional; details: 576 h

| Compound | MIC [1] [mg/L] | inhibition at 50 µg/mL [2] [%] | MIC [3] [mg/L] | inhibition [4] [%] | inhibition [5] [%] | MIC [6] [mg/L] | MIC [7] [mg/L] | MIC [8] [mg/L] | MIC [9] [mg/L] | inhibition [10] [%] | inhibition [11] [%] | inhibition (INH) [12] [%] | inhibition (INH) [13] [%] | inhibition at 50 µg/mL [14] [%] | inhibition at 50 µg/mL [15] [%] | inhibition at 50 µg/mL [16] [%] | inhibition at 50 µg/mL [17] [%] | inhibition at 50 µg/mL [18] [%] | EC50 [19] [mg/L] | inhibition at 500 µg/mL [21] [%] | also measured |
| --- | --- | --- | --- | --- | --- | --- | --- | --- | --- | --- | --- | --- | --- | --- | --- | --- | --- | --- | --- | --- | --- |
| COc1cc(OC)nc(Sc2ccc(C(=O)O)cc2Br)n1 | > 100 | 96.4 | > 100 | 70.7 | 94.6 | > 100 | 25 (≈ 67.3 µM) | 12.5 (≈ 33.7 µM) | 25 (≈ 67.3 µM) | 100 | 48.9 | 26.4 | 0 | 50 | 42.7 | 51.6 | 45.2 | 39.4 | 11.4 (≈ 30.7 µM) | 0 | mortality at 600 µg/mL [20]: 50%; inhibition [22]: inactive; inhibition [23]: 0% |
| COc1cc(OC)nc(Sc2ccc(F)cc2C(=O)O)n1 | 25 (≈ 80.6 µM) |  | 100 (≈ 322 µM) | 73.7 | 97.7 | 100 (≈ 322 µM) | 25 (≈ 80.6 µM) | 3.12 (≈ 10.1 µM) | 25 (≈ 80.6 µM) | 100 | 70.1 | 86 | 72 |  |  |  |  |  |  | 47 | inhibition at 300 g/ha [24]: 85.2%; inhibition at 300 g/ha [25]: 61.1%; inhibition at 300 g/ha [26]: 13.8%; inhibition at 300 g/ha [27]: 0%; inhibition at 300 g/ha [28]: 75.8%; inhibition at 300 g/ha [29]: 50.6%; inhibition at 300 g/ha [30]: 24.3%; inhibition at 300 g/ha [31]: 33%; inhibition at 100 µg/mL [22]: 11.4% |
| COc1cc(OC)nc(Sc2ccc(C(=O)O)cc2Cl)n1 | > 100 | 89.3 | > 100 | 62.3 | 85 | > 100 | > 100 | > 100 | > 100 | 100 | 31.4 | 73.4 | 30.6 | 83.3 | 41.7 | 76.6 | 28.6 | 60.6 | 9.2 (≈ 28.2 µM) | 0 | mortality at 600 µg/mL [20]: 50%; inhibition [22]: inactive; inhibition [23]: 0% |
| COc1cc(OC)nc(Sc2ccc(C(=O)O)cc2F)n1 | > 100 | 91.7 | > 100 | 81.7 | 91.7 | > 100 | > 100 | > 100 | > 100 | 100 | 40 | 82.2 | 48 | 83.3 | 58.3 | 50 | 40.5 | 48.5 | 11.8 (≈ 38 µM) | 46.5 | mortality at 600 µg/mL [20]: 30%; inhibition at 100 µg/mL [22]: 6.8%; inhibition [23]: 26.8% |
| COc1cc(OC)nc(Sc2ccc(Cl)cc2C(=O)O)n1 | > 100 | 89.3 | > 100 | 80.6 | 96.6 | > 100 | > 100 | > 100 | > 100 | 100 | 34 | 54.5 | 0 | 63.9 | 41.7 | 40.6 | 52.4 | 48.5 | 14.1 (≈ 43.2 µM) | 0 | mortality at 600 µg/mL [20]: 5%; inhibition [22]: inactive; inhibition [23]: 4.6% |
